SKN-1 block = blocks SKN-1 activity in C. elegans; C. elegans VP596 Pgst-4::GFP/RFP ratio, acrylamide-induced, 24 h; inhibition, % at 21.8 µM; hit rate 0.49% among 360,000; AID 624304;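 active = interference check ratio from 0.5 to 1.5 plus GFP to RFP signal ratio inhibition reaching or exceeding a fixed threshold, cut at about 30% in these data, passing the limit was not always enough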
MPTP inh = inhibitors of mitochondrial permeability transition pore | isolated mouse mitochondria, Ca2+ swelling absorbance, 30 min | inhibition, % at 10 µM | hit rate 1.4% among 360,000;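 active = inhibition of 50% or more, scaled per plate between neutral and stimulator controls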;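 also: 0% = DMSO wells given calcium and 100% = 1 mM EGTA wells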
ADAM10 inh = inhibits human ADAM10 | O14672 | recombinant ADAM10, EDANS/DABCYL FRET peptide cleavage, 3 h | inhibition, % at 7 µM | hit rate 0.62% among 370,000;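 active = inhibition above a per-campaign cutoff equal to the mean of compounds falling between control-based bounds plus 3 SD, cut at about 20% in these data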;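 also: 0% = DMSO wells while the 100% control is not disclosed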
Target sequence (O14672 214-748 limits assumed): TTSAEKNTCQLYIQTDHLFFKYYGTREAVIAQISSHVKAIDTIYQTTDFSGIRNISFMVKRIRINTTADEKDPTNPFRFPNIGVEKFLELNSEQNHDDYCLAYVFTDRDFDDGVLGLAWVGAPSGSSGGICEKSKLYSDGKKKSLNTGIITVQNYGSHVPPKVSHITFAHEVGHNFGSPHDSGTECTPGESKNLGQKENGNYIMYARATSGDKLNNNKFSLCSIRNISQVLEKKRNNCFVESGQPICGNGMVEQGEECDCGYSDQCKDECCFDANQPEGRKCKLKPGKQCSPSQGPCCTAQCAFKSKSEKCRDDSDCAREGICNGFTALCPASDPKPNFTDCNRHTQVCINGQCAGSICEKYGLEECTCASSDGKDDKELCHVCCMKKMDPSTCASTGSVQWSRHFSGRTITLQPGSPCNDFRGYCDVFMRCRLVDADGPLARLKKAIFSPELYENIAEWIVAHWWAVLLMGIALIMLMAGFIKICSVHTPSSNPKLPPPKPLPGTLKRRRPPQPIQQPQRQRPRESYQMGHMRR
MT1-MMP act inh = MT1-MMP (human) activation inhibition; HT1080 RFP-PRO-GFP cells, GFP/RFP ratio fluorescence, overnight; percent of plate control window, DMSO zero; GFP/RFP ratio change, % at 20 µM; hit rate 0.061% among 360,000; AID 651647;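 active = GFP/RFP ratio change of at least 30% with cell ATP level not reduced by more than half and red fluorescence within 50% of control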
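Read-out: GFP/RFP fluorescence ratio; Test system: RFP-PRO-GFP reporter HT1080 cells; Compound dosing: single-point 20 µM compound, 1% DMSO; Times: overnight compound exposure at 37 °C.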
ADAM17 inh = inhibits human ADAM17. inhibition, % at 6.95 µM. hit rate 0.83% among 370,000. P78536. recombinant ADAM17, EDANS/DABCYL FRET peptide cleavage;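 active = inhibition above the mean of compounds lying between control limits plus 3 SD, set per campaign, cut at about 8.5% in these data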;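 also: 0% = DMSO-only wells as the low control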
NR3A LBD binder = modulators (binders) of human NR3A ligand-binding domain. Tm shift relative to glycine control, % at 25 µM. hit rate 2.5% among 340,000. NR3A LBD differential scanning fluorimetry, Tm shift; 0% = protein alone, 100% = glycine-bound protein;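 active = melting temperature shift of at least 10% of the positive control shift, at one fixed dose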
Numbers without * were called inactive; x = no result shown. Only some compounds are listed: those with a hit (about 4.7% of all), similar ones and a draw of the others.

SMILES	SKN-1 block	MPTP inh	ADAM10 inh	MT1-MMP act inh	ADAM17 inh	NR3A LBD binder
C=CCOc1ccc2c(CC)cc(=O)oc2c1C	72*	1	-312	-5	-103	-3
Cn1cccc1-c1nc2ccc(NC(=O)c3cccs3)cc2[nH]1	8	6	-3	6	-3	16*
CCCc1ncc(CN2CCCCC2C(=O)Nc2ccc(Oc3ccccc3)nc2)cn1 (stereo not drawn)	5	2	6	4	-2	3
CN(C)c1ccc(C(=O)NCC(c2cccs2)N2CCOCC2)cc1[N+](=O)[O-] (stereo not drawn)	13	2	-9	0	-5	0
CC(=O)N(/N=C1\Sc2ccccc2C1=O)c1ccccc1	13	2	2	-4	5	-7
COc1cc(/C=N/NC(=O)c2cccc([N+](=O)[O-])c2)ccc1OCc1ccccc1	-6	0	-2	12	0	22*
O=C(COC(=O)CC1CCCC1)Nc1ccc(OC(F)F)cc1	6	0	5	3	-1	-18
N#Cc1c(SCC(=O)Nc2nc3ccccc3s2)sc2c(O)cc(=O)[nH]c12	9	0	-34	-4	-5	5
CC(C(=O)Nc1ccc2c(c1)OCO2)c1ccc([N+](=O)[O-])cc1 (stereo not drawn)	-1	1	5	-1	3	0
O=C(CNc1cccc2ccccc12)N/N=C/c1cccc(Oc2ccccc2)c1	0	-1	-69	6	-21	17*
Cc1cc(F)ccc1S(=O)(=O)N1CCCOC1CNC(=O)C(=O)NCc1ccc2c(c1)OCO2 (stereo not drawn)	37*	-2	7	2	-3	-3
C=CCn1c(SCC(=O)NC2CCCC2)nc2sc(C)cc2c1=O	-7	0	-6	4	-2	21*
COC(=O)Cc1ccc(NC(=O)c2cccs2)cc1	5	4	2	-3	-2	-9
COc1cc([N+](=O)[O-])cc(/C=C2/SC(=S)N(Cc3ccccc3)C2=O)c1O	52*	17	2	4	2	5
Cc1ccc2nc(N(CCN(C)C)C(=O)c3ccc4ccccc4c3)sc2c1	-12	0	x	2	x	12*
CCCCCCC(C)OC(=O)Nc1cccc2ccccc12 (stereo not drawn)	30	1	3	-1	-3	10*
CCCCCCn1c(O)c(/C=C2\C=NN=C2c2ccccc2)sc1=S	-4	44	1	10	1	35*
O=C(NCc1ccco1)Nc1cccc([N+](=O)[O-])c1	7	1	9	2	3	19*
Cn1nnc2cc(NC(=O)Nc3cccc(Cl)c3)ccc21	8	3	-14	-5	-7	27*
CN(CC(=O)OCC(=O)Nc1ccccc1)S(=O)(=O)c1ccc(Cl)cc1	16	2	-1	1	-4	18*
Cc1nn(-c2cc(C(F)(F)F)ccc2Cl)c2nc(C(F)(F)F)[nH]c(=O)c12	-5	2	6	3	5	1
COc1ccc(-c2cc(C3CC3)nc3sc(C#N)c(N)c23)cc1	12	2	-266	-14	-105	-12
Nc1ccc2c3c(cccc13)C(=O)N(c1ccccc1)C2=O	-18	-1	-146	-122	-44	-3
CC(=O)Nc1ccc(C)c([N+](=O)[O-])c1	6	-1	-2	-2	-3	-3
CCOc1cc(C(=S)N2CCOCC2)ccc1OS(=O)(=O)c1ccccc1	-11	-1	1	7	-4	11*
CC1CN(C(=O)c2cccs2)CCN1C(=O)c1cccs1 (stereo not drawn)	43*	-3	-3	-4	-2	-1
Cc1nnc(SCSc2nnc(C)s2)s1	-13	-4	10	-1	-1	0
Cc1cccc(NC(=O)c2nc[nH]c2C(=O)NCCN(CCNC(=O)c2[nH]cnc2C(=O)Nc2cccc(C)c2)CCNC(=O)c2[nH]cnc2C(=O)Nc2cccc(C)c2)c1	12	0	-4	-9	-1	14*
Cc1cc(C)n(CC(C)O)c(=O)c1C#N (stereo not drawn)	4	0	-3	-2	-3	2
COc1ccc(-c2cc(C(=O)Nc3ccc(NC(C)=O)cc3)[nH]n2)c(C)c1	4	0	-2	1	0	x
